TRPC6 inhibitor: mouse TRPC6 channel inhibitors, primary screen, cell-based, HEK293, membrane potential dye. Short transient receptor potential channel 6 (Mus musculus), Q61143. ACh-evoked depolarization; active compounds read low. B-score at 10 µM. 310,000 compounds, 1.1% hits;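 active means B-score under library mean minus 3 SD, initial fluorescence not abnormally high, positive integrated signal ratio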;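 further: B-score derived from integrated fluorescence ratio over the kinetic read; more negative B-score means stronger inhibition of depolarization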
Target sequence (Q61143 whole entry, looked up): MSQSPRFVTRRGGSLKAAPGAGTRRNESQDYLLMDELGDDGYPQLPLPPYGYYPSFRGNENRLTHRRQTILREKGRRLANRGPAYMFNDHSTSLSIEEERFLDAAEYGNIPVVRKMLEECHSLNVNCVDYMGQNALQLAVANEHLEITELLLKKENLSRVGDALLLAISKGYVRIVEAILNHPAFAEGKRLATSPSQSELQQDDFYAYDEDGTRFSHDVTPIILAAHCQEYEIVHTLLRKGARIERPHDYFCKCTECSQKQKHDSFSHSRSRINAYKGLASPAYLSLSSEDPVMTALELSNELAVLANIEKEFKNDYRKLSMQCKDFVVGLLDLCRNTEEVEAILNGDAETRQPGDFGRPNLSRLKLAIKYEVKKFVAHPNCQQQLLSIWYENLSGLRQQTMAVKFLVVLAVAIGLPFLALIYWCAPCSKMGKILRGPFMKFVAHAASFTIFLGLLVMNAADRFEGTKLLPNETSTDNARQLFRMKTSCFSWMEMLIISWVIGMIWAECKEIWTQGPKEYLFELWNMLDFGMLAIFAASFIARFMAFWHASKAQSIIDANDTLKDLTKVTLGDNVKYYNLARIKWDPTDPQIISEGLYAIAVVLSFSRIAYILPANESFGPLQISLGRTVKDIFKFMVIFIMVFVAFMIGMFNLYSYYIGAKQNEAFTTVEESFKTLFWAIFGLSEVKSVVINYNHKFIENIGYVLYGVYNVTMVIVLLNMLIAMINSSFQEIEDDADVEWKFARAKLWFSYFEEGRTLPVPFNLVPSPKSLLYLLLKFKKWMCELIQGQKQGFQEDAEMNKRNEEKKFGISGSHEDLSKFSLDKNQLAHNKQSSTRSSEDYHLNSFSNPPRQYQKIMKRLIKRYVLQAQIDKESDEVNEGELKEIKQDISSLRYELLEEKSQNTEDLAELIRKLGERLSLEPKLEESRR
TRPC4 block: inhibitors of mouse TRPC4 channel, primary screen, Fluo4 calcium, HEK293 TRPC4beta/mu-opioid cells | Short transient receptor potential channel 4 (Mus musculus), Q9QUQ5 | DAMGO-evoked Fluo4 calcium flux; active compounds read low | B-score at 10 µM | 300,000 compounds, 0.39% hits | AID 2247, 2010;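 active means B-score over 3 SD under the library average, no early fluorescence shift, positive overall ratio signal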
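Assay system: Stable TRPC4beta/mu-opioid receptor HEK293 cells | Reagent: DAMGO in two steps, submaximal then maximal | Compound dosing: Single concentration per test compound | Signal: Fluo4 Ca2+ flux fluorescence | Evaluation: Per-well B score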
TRPC4 act: activators of mouse TRPC4 channel, primary screen, Fluo4 calcium, HEK293 TRPC4beta/mu-opioid cells. Fluo4 calcium fluorescence; active compounds read high. 310,000 compounds, 0.49% hits. B-score at 10 µM;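 active means B-score above 5 SD of library B-scores, and initial fluorescence ratio not above library mean plus 5 SD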;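 further: positive B-score marks a calcium rise read as TRPC4 activation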
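Test system: HEK293 cells stably co-expressing mouse TRPC4beta and mu-opioid receptor | Schedule: Fluo4 dye loading 45 min at room temperature, 110 s recording | Measured by: Kinetic Fluo4 calcium fluorescence, 5 s baseline at 1 Hz | Evaluation: B score of integrated ratio | Controls: Buffer (low) and maximal DAMGO (high)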
TRPC4 potent: positive allosteric modulators of TRPC4, primary screen, cell-based, mouse TRPC4beta, HEK293 mu-opioid, Fluo-4 calcium; AID 2227, 2009; B-score at 10 µM; DAMGO EC20, Fluo-4 Ca2+ flux; active compounds read high; 310,000 compounds, 0.42% hits; Short transient receptor potential channel 4 (Mus musculus), Q9QUQ5;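 active means B-score of calcium response area above 5 SD of library B-scores, with initial fluorescence ratio within 5 SD of library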;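 further: B-score of integrated fluorescence ratio over time as area under calcium response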
TRPC6 act: mouse TRPC6 channel activators, primary screen, cell-based, HEK293, membrane potential dye; B-score at 10 µM; AID 2550, 2010; 310,000 compounds, 0.13% hits; HEK293-TRPC6 membrane potential dye fluorescence; active compounds read high;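 active means B-score of the integrated fluorescence ratio above library mean plus 3 SD, and starting fluorescence ratio within library mean plus 5 SD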;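 further: higher score means more depolarization so channel activation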
TRPC4 spec 2: second selectivity test of TRPC6 inhibitors: effect on mouse TRPC4. HEK293 TRPC4/MOR, membrane potential dye fluorescence; channel activated by saturating DAMGO dose. inhibition, % at 10 µM. AID 2776. 920 compounds, 42% hits. shares compounds with TRPC6 inhibitor;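 active means compounds whose fluorescence signal differed from control wells by over 3 SD, either direction, in both duplicate plates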
TRPC4 spec: mouse TRPC4 modulation by TRPC6 hits, confirmation, selectivity assay for TRPC6 inhibitor project, cell-based, HEK293 TRPC4/mu-opioid, membrane potential dye; shares compounds with TRPC6 inhibitor; membrane potential fluorescence; activity change, negative = inhibition, % at 10 µM; 920 compounds, 61% hits; AID 2777, 2010;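 active means rise or fall in signal beyond 3 SD of buffer-only wells in both replicate plates, either sign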;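 further: integrated kinetic ratio of fluorescence range over baseline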
HEK293 MPD ctr 2-1: nonspecific membrane potential effects, parental HEK293, confirmation, counter-screen for TRPC6 inhibitor project, cell-based, second counter screen. 920 compounds, 31% hits. signal change vs control, % at 10 µM. AID 2779, 2010. parental HEK293 membrane potential dye fluorescence; maximal acetylcholine challenge after compound addition. shares compounds with TRPC6 inhibitor;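 active means membrane potential signal moving either way by over 3 SD of the maximum-effect control, in both duplicate plates, meaning non-specific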
HEK293 MPD ctr-1: membrane potential modulation in parental HEK293, confirmation, counter-screen for TRPC6 inhibitor project, cell-based; shares compounds with TRPC6 inhibitor; parental HEK293 membrane potential dye fluorescence; membrane potential signal change, % at 10 µM; 920 compounds, 60% hits;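 active means membrane potential signal shifting up or down by more than 3 SD of buffer-only wells, on both duplicate plates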
HEK293 MPD ctr-2: parental HEK293 membrane potential modulation, confirmation, counter-screen for TRPC6 modulator project, cell-based; 2,400 compounds, 51% hits; shares compounds with TRPC6 inhibitor; membrane potential dye fluorescence; membrane potential signal change, % at 10 µM; AID 488924, 2010;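 active means membrane potential signal moves up or down beyond 5 SD from buffer-only wells, on both duplicate plates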
HEK293 MPD ctr 2-2: second check of TRPC6 modulator effects in parental HEK293 cells | shares compounds with TRPC6 inhibitor | membrane potential dye fluorescence; after compound, maximal acetylcholine stimulation | inhibition, % at 10 µM | 2,400 compounds, 14% hits;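 active means membrane potential signal drops by more than 5 SD from the mean control signal, in both duplicate plates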;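 further: plate controls were acetylcholine ECmax control wells for no effect and buffer only wells for full effect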
TRPC4/MOR mod: TRPC4 modulation by TRPC6 hit compounds, confirmation, selectivity assay for TRPC6 modulator project, cell-based, HEK293 TRPC4/mu-opioid, membrane potential dye, mouse; shares compounds with TRPC6 inhibitor; membrane potential fluorescence; percent change from control (negative = decrease, positive = increase), % at 10 µM; 2,400 compounds, 69% hits; AID 488927, 2010;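 active means membrane potential signal moved up or down beyond 5 SD of buffer control wells, in both duplicate plates, actives on both sides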;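 further: plate controls were assay buffer wells for no effect and DAMGO maximal-effect wells for full effect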
TRPC4/MOR inh 2: second check of whether TRPC6 modulators also affect mouse TRPC4 | inhibition, % at 10 µM | 2,400 compounds, 55% hits | shares compounds with TRPC6 inhibitor | HEK293 TRPC4/mu-opioid, membrane potential dye fluorescence; stimulated with maximal-effect DAMGO;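 active means drop in membrane potential signal beyond 5 SD of the control wells in both duplicate plates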;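 further: TRPC4 counter screen for TRPC6 hits run under conditions tuned for TRPC6 not TRPC4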
TRPC6 block conf: mouse TRPC6 channel inhibitors, confirmation, HEK293 cells, membrane potential dye, duplicate. AID 488960, 2010. ACh-evoked depolarization. inhibition, % at 10 µM. 3,300 compounds, 43% hits. shares compounds with TRPC6 inhibitor;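 active means fluorescence ratio falls more than 5 SD below the full-stimulation control mean, in both duplicate runs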;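 further: integrated fluorescence ratio of peak minus minimum over baseline after agonist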
TRPC6 act conf: mouse TRPC6 channel activators, confirmation, HEK293 cells, membrane potential dye, duplicate; shares compounds with TRPC6 inhibitor; HEK293-TRPC6 membrane potential dye fluorescence, FDSS; activation, % at 10 µM; 2,800 compounds, 11% hits;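 active means ratio signal rise beyond 5 SD above unstimulated control wells' mean, seen in both duplicate runs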;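 further: plate controls were buffer EC0 wells for no effect and acetylcholine ECmax response for full effect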
Numbers without * were called inactive. Most compounds without a hit are left out; they make up all but 2.3% or so of the library.

Results for Cc1c(Br)c([N+](=O)[O-])nn1C(C)C(=O)N1CCc2ccccc2C1 (configuration not stated) ?
TRPC6 inhibitor: -6*; TRPC4 block: inactive; TRPC4 act: inactive; TRPC4 potent: inactive; TRPC6 act: inactive; HEK293 MPD ctr-2: inactive; HEK293 MPD ctr 2-2: 93%*; TRPC4/MOR mod: 19%*; TRPC4/MOR inh 2: inactive; TRPC6 block conf: 80%*; TRPC6 act conf: inactive

How did CC(C)(C)CN1CCNC[C@H]1Cc1cccc2ccccc12 do in these assays?
TRPC6 inhibitor: inactive; TRPC4 block: inactive; TRPC4 act: inactive; TRPC4 potent: inactive; TRPC6 act: inactive

What do the screens show for `CCOC(=O)c1ccc2ncc(C(=O)OCC)c(NCCN(C)C)c2c1`?
TRPC6 inhibitor: -9.5*; TRPC4 block: inactive; TRPC4 act: inactive; TRPC4 potent: inactive; TRPC6 act: inactive; TRPC4 spec 2: inactive; TRPC4 spec: -19%*; HEK293 MPD ctr 2-1: inactive; HEK293 MPD ctr-1: -296%*; TRPC6 block conf: inactive; TRPC6 act conf: inactive

Results for C=CCn1c(=N)c(C#N)cc2c(=O)n3ccccc3nc21 ?
TRPC6 inhibitor: -8.7*; TRPC4 block: inactive; TRPC4 act: inactive; TRPC4 potent: inactive; TRPC6 act: inactive; HEK293 MPD ctr-2: -278%*; HEK293 MPD ctr 2-2: inactive; TRPC4/MOR mod: -44%*; TRPC4/MOR inh 2: 38%*; TRPC6 block conf: inactive; TRPC6 act conf: inactive

How did Clc1cccc(OCCN2CCCC2)c1 do in these assays?
TRPC6 inhibitor: inactive; TRPC4 block: inactive; TRPC4 act: inactive; TRPC4 potent: inactive; TRPC6 act: inactive

What do the screens show for `Cc1ccc(/C=C2\C(=N)N3N=C(CC(=O)N4CCCCC4)SC3=NC2=O)cc1`?
TRPC6 inhibitor: inactive; TRPC4 block: inactive; TRPC4 act: inactive; TRPC4 potent: inactive; TRPC6 act: inactive

How did Nc1[nH]nc2nc(NCc3ccccc3)c3c(c12)CCN(Cc1ccccc1)C3 do in these assays?
TRPC6 inhibitor: -5.4*; TRPC4 block: inactive; TRPC4 act: inactive; TRPC4 potent: inactive; TRPC6 act: inactive; HEK293 MPD ctr-2: inactive; HEK293 MPD ctr 2-2: inactive; TRPC4/MOR mod: -16%*; TRPC4/MOR inh 2: 49%*; TRPC6 block conf: 42%*; TRPC6 act conf: inactive

What do the screens show for `CC(=O)Nc1ccc(S(=O)(=O)NC2=C(N3CCN(Cc4ccccc4)CC3)C(=O)c3ccccc3C2=O)cc1`?
TRPC6 inhibitor: -6.6*; TRPC4 block: -6*; TRPC4 act: inactive; TRPC4 potent: inactive; TRPC6 act: inactive; HEK293 MPD ctr-2: -224%*; HEK293 MPD ctr 2-2: inactive; TRPC4/MOR mod: -34%*; TRPC4/MOR inh 2: 90%*; TRPC6 block conf: 68%*; TRPC6 act conf: inactive

How did O=C(NNC(=O)C(O)(c1ccccc1)c1ccccc1)C1CC1 do in these assays?
TRPC6 inhibitor: inactive; TRPC4 block: inactive; TRPC4 act: inactive; TRPC4 potent: inactive; TRPC6 act: inactive

How did c1csc(-c2nc(NCCCN3CCOCC3)c3ccccc3n2)c1 do in these assays?
TRPC6 inhibitor: -7.2*; TRPC4 block: inactive; TRPC4 act: inactive; TRPC4 potent: inactive; TRPC6 act: inactive; HEK293 MPD ctr-2: -180%*; HEK293 MPD ctr 2-2: inactive; TRPC4/MOR mod: -40%*; TRPC4/MOR inh 2: 72%*; TRPC6 block conf: 68%*; TRPC6 act conf: inactive

What do the screens show for `Cc1ccc(N(Cc2cc(=O)[nH]c3ccccc23)C(=O)CCl)c(C)c1`?
TRPC6 inhibitor: inactive; TRPC4 block: inactive; TRPC4 act: inactive; TRPC4 potent: inactive; TRPC6 act: inactive

How did O=C(Nc1ccc(C2=NCCN2)cc1)c1ccc(C(=O)Nc2ccc(C3=NCCN3)cc2)c([N+](=O)[O-])c1 do in these assays?
TRPC6 inhibitor: inactive; TRPC4 block: inactive; TRPC4 act: inactive; TRPC4 potent: inactive; TRPC6 act: 15*; HEK293 MPD ctr-2: 440%*; HEK293 MPD ctr 2-2: inactive; TRPC4/MOR mod: 70%*; TRPC4/MOR inh 2: inactive; TRPC6 block conf: inactive; TRPC6 act conf: 193%*

Source: PubChem (Johns Hopkins Ion Channel Center)
